SMILES strings stand for the structures. The source made the active and inactive calls. How the calls were made is not given here. Some results are limits rather than exact numbers.

One data set deals with Vesicular stomatitis virus. Kind of data set: Antiviral activity against VSV infected in Vero76 cells assessed as reduction in virus plaque formation after 4 days by MTT assay. Conditions: Vero 76. Format: functional, organism-based. On the technique in general: Tetrazolium dyes change colour on reduction, which living cells bring about.
As for `C(=C\N1CCSCC1)/N=N/c1ccccc1`, the outcome was inactive.
Consider `CN1CCC/C1=C\N=N\c1ccc(Br)c(C(F)(F)F)c1`, for which the result was inactive.
On the same count and under the same terms, the entry for `Clc1ccc(/N=N\C2=C3CCCCN3CCC2)cc1` is “inactive”; for `O=[N+]([O-])c1cc(/N=N\C2=C3CCCCN3CCC2)ccc1Cl` it is “inactive”; for `CCOC(=O)N1CCN(/C=C/N=N/c2ccccc2)CC1` it is “inactive”.
Same read-out and setting: with `CCOC(=O)c1ccc(/N=N/C=C/N2CCCCC2)cc1` the entry was “inactive”.
Same read-out and setting: with `Clc1ccc(/N=N/C=C2\CCCN2Cc2ccccc2)cc1` the entry was “inactive”.

A further data set has as its system Respiratory syncytial virus. Kind of data set: Antiviral activity against RSV infected in Vero76 cells assessed as reduction in virus plaque formation after 4 days by MTT assay. In kind it is functional, organism-based. Conditions: human respiratory syncytial virus, Vero 76, 96 h.
For the compound `C(=C\N1CCSCC1)/N=N/c1ccccc1`, the EC50 (commonly the concentration that produces a half-maximal response) is more than 30 µM.
The same measure, in the same setting: with `CN1CCC/C1=C\N=N\c1ccc(Br)c(C(F)(F)F)c1` the figure was more than 100 µM; with `Clc1ccc(/N=N\C2=C3CCCCN3CCC2)cc1`, 25 µM; with `O=[N+]([O-])c1cc(/N=N\C2=C3CCCCN3CCC2)ccc1Cl`, 75 µM.
On the same count and under the same terms, with `CCOC(=O)N1CCN(/C=C/N=N/c2ccccc2)CC1` the figure was 4 µM.
On to `CCOC(=O)c1ccc(/N=N/C=C/N2CCCCC2)cc1`, for which the concentration for a half-maximal effect (EC50) was more than 100 µM.
Still for that read-out and setting: with `Clc1ccc(/N=N/C=C2\CCCN2Cc2ccccc2)cc1` the figure was more than 70 µM.

Tested on in a further data set: not listed separately
Kind of data set: Cytotoxicity against mock-infected human MT4 cells assessed as reduction in cell viability after 96 hrs by MTT assay. Format: cell-based.
Settings: not given
The procedure, abridged:
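Exponentially growing MT-4 cells seeded at 1 × 10^5 cells/mL in RPMI-1640 with 10% FCS, penicillin and streptomycin, with or without serial compound dilutions. Incubated at 37 °C, 5% CO2; viability read by MTT after 96 h. CC50 is the concentration reducing mock-infected cell viability by 50%.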
Turning to `C(=C\N1CCSCC1)/N=N/c1ccccc1`, the CC50 (usually the concentration giving 50% cytotoxicity) at 96 h is 19 µM.
Still for that read-out and setting: with `CN1CCC/C1=C\N=N\c1ccc(Br)c(C(F)(F)F)c1` the figure was 24 µM; with `Clc1ccc(/N=N\C2=C3CCCCN3CCC2)cc1`, 42 µM.
Take `O=[N+]([O-])c1cc(/N=N\C2=C3CCCCN3CCC2)ccc1Cl`: the 50% cytotoxic concentration (CC50) at 96 h came out at 33 µM.
The same measure, in the same setting: with `CCOC(=O)N1CCN(/C=C/N=N/c2ccccc2)CC1` the figure was 17 µM.
Still for that read-out and setting: the figure for `CCOC(=O)c1ccc(/N=N/C=C/N2CCCCC2)cc1` is 33 µM; for `Clc1ccc(/N=N/C=C2\CCCN2Cc2ccccc2)cc1` it is 17 µM.

The test system of another data set is Bovine viral diarrhea virus 1. Kind of data set: Antiviral activity against BVDV infected in MDBK cells assessed as protection against virus-induced cytopathogenicity after 4 days by MTT assay. The settings on record: Bovine viral diarrhea virus isolates and strains, 96 h. In kind it is functional, organism-based. The gist of the method: (§1)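 MDBK (BVDV) or BHK-21 (YFV) cells were seeded at 3 × 10^4 or 5 × 10^4 cells/well respectively and grown overnight to confluent monolayers at 37 °C in 5% CO2. Monolayers were infected at m.o.i. 0.01 in serum-free medium. After 1 h, MEM Earle's with 1% FCS was added, with or without serial compound dilutions. After 3–4 days at 37 °C, viability was read by MTT. EC50 was taken as 50% protection from virus-induced cytopathogenicity.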
Background: Protection from cytopathic effect is a common read-out in antiviral testing.
Take `C(=C\N1CCSCC1)/N=N/c1ccccc1`: the 50% effective concentration (EC50) was more than 14 µM.
Same read-out and setting: the figure for `CN1CCC/C1=C\N=N\c1ccc(Br)c(C(F)(F)F)c1` is 46 µM; for `Clc1ccc(/N=N\C2=C3CCCCN3CCC2)cc1` it is more than 60 µM.
Same read-out and setting: with `O=[N+]([O-])c1cc(/N=N\C2=C3CCCCN3CCC2)ccc1Cl` the figure was 18 µM; with `CCOC(=O)N1CCN(/C=C/N=N/c2ccccc2)CC1`, more than 13 µM.
Still for that read-out and setting: with `CCOC(=O)c1ccc(/N=N/C=C/N2CCCCC2)cc1` the figure was more than 100 µM; with `Clc1ccc(/N=N/C=C2\CCCN2Cc2ccccc2)cc1`, more than 18 µM.

For a further data set, the system named is Human immunodeficiency virus 1. The data set can be described thus: Antiviral activity against HIV1 infected in MT4 cells assessed as virus-induced cytopathogenicity after 4 days.
Settings: not given
In kind it is functional, organism-based.
Take `C(=C\N1CCSCC1)/N=N/c1ccccc1`: the result was inactive.
Same read-out and setting: with `CN1CCC/C1=C\N=N\c1ccc(Br)c(C(F)(F)F)c1` the entry was “inactive”.
Still for that read-out and setting: the entry for `Clc1ccc(/N=N\C2=C3CCCCN3CCC2)cc1` is “inactive”.
Same read-out and setting: the entry for `O=[N+]([O-])c1cc(/N=N\C2=C3CCCCN3CCC2)ccc1Cl` is “inactive”; for `CCOC(=O)N1CCN(/C=C/N=N/c2ccccc2)CC1` it is “inactive”; for `CCOC(=O)c1ccc(/N=N/C=C/N2CCCCC2)cc1` it is “inactive”.
Turning to `Clc1ccc(/N=N/C=C2\CCCN2Cc2ccccc2)cc1`, the result was inactive.

Another data set relates to Coxsackievirus B2. The data set can be described thus: Antiviral activity against CVB2 infected in Vero76 cells assessed as reduction in virus plaque formation after 4 days by MTT assay. In kind it is functional, organism-based. The settings on record: Enterovirus B, Vero 76, 96 h.
`C(=C\N1CCSCC1)/N=N/c1ccccc1`: the EC50 worked out at 6 µM.
The same measure, in the same setting: with `CN1CCC/C1=C\N=N\c1ccc(Br)c(C(F)(F)F)c1` the figure was 100 µM; with `Clc1ccc(/N=N\C2=C3CCCCN3CCC2)cc1`, 19 µM; with `O=[N+]([O-])c1cc(/N=N\C2=C3CCCCN3CCC2)ccc1Cl`, 51 µM.
The same measure, in the same setting: the figure for `CCOC(=O)N1CCN(/C=C/N=N/c2ccccc2)CC1` is 12 µM.
Still for that read-out and setting: with `CCOC(=O)c1ccc(/N=N/C=C/N2CCCCC2)cc1` the figure was 35 µM; with `Clc1ccc(/N=N/C=C2\CCCN2Cc2ccccc2)cc1`, 23 µM.

In the next data set the test system is Poliovirus 1. The data set can be described thus: Antiviral activity against Sb1 virus infected in Vero76 cells assessed as reduction in virus plaque formation after 4 days by MTT assay. In kind it is functional, organism-based. The settings on record: Enterovirus C, Sabin, Vero 76, 96 h.
For the compound `C(=C\N1CCSCC1)/N=N/c1ccccc1`, the half-maximal effective concentration (EC50) is more than 30 µM.
Same read-out and setting: with `CN1CCC/C1=C\N=N\c1ccc(Br)c(C(F)(F)F)c1` the figure was 60 µM; with `Clc1ccc(/N=N\C2=C3CCCCN3CCC2)cc1`, more than 80 µM.
Same read-out and setting: the figure for `O=[N+]([O-])c1cc(/N=N\C2=C3CCCCN3CCC2)ccc1Cl` is more than 100 µM; for `CCOC(=O)N1CCN(/C=C/N=N/c2ccccc2)CC1` it is more than 30 µM.
Same read-out and setting: the figure for `CCOC(=O)c1ccc(/N=N/C=C/N2CCCCC2)cc1` is 27 µM; for `Clc1ccc(/N=N/C=C2\CCCN2Cc2ccccc2)cc1` it is more than 70 µM.

The test system of another data set is Yellow fever virus. Kind of data set: Antiviral activity against YFV infected in BHK21 cells assessed as protection against virus-induced cytopathogenicity after 4 days by MTT assay. Format: functional, organism-based. The settings on record: BHK-21, 96 h. The gist of the method: as §1
With `C(=C\N1CCSCC1)/N=N/c1ccccc1`, the EC50 was more than 100 µM.
On the same count and under the same terms, with `CN1CCC/C1=C\N=N\c1ccc(Br)c(C(F)(F)F)c1` the figure was more than 100 µM.
Still for that read-out and setting: with `Clc1ccc(/N=N\C2=C3CCCCN3CCC2)cc1` the figure was more than 69 µM; with `O=[N+]([O-])c1cc(/N=N\C2=C3CCCCN3CCC2)ccc1Cl`, more than 10 µM.
Consider `CCOC(=O)N1CCN(/C=C/N=N/c2ccccc2)CC1`, for which the 50% effective concentration (EC50) is more than 100 µM.
Same read-out and setting: with `CCOC(=O)c1ccc(/N=N/C=C/N2CCCCC2)cc1` the figure was more than 100 µM; with `Clc1ccc(/N=N/C=C2\CCCN2Cc2ccccc2)cc1`, more than 20 µM.

Tested on in the next data set: not listed separately
Kind of data set: Cytotoxicity against mock-infected MDBK cells assessed as reduction in cell viability after 96 hrs by MTT assay. Format: cell-based, Bos taurus. The settings on record: cattle. The procedure, abridged: (§2)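 Cytotoxicity run in parallel with the antiviral assays. MDBK seeded at 6 × 10^5 and BHK at 1 × 10^6 cells/mL in maintenance medium with or without serial compound dilutions. Incubated 48–96 h at 37 °C, 5% CO2, then viability read by MTT. CC50 is the concentration reducing mock-infected cell viability by 50%.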
Regarding `C(=C\N1CCSCC1)/N=N/c1ccccc1`, the half-maximal cytotoxic concentration (CC50) at 96 h is 14 µM.
On the same count and under the same terms, with `CN1CCC/C1=C\N=N\c1ccc(Br)c(C(F)(F)F)c1` the figure was more than 100 µM; with `Clc1ccc(/N=N\C2=C3CCCCN3CCC2)cc1`, 60 µM.
For the compound `O=[N+]([O-])c1cc(/N=N\C2=C3CCCCN3CCC2)ccc1Cl`, the CC50 at 96 h was found to be 18 µM.
The same measure, in the same setting: with `CCOC(=O)N1CCN(/C=C/N=N/c2ccccc2)CC1` the figure was 13 µM; with `CCOC(=O)c1ccc(/N=N/C=C/N2CCCCC2)cc1`, more than 100 µM.
On the same count and under the same terms, with `Clc1ccc(/N=N/C=C2\CCCN2Cc2ccccc2)cc1` the figure was 18 µM.

Tested on in the next data set: not listed separately
The data set can be described thus: Cytotoxicity against mock-infected BHK cells assessed as reduction in cell viability after 96 hrs by MTT assay. The settings on record: hamster. In kind it is cell-based, Mesocricetus auratus. The gist of the method: as §2
Take `C(=C\N1CCSCC1)/N=N/c1ccccc1`: the CC50 at 96 h was more than 100 µM.
The same measure, in the same setting: the figure for `CN1CCC/C1=C\N=N\c1ccc(Br)c(C(F)(F)F)c1` is more than 100 µM; for `Clc1ccc(/N=N\C2=C3CCCCN3CCC2)cc1` it is 69 µM; for `O=[N+]([O-])c1cc(/N=N\C2=C3CCCCN3CCC2)ccc1Cl` it is 10 µM.
The same measure, in the same setting: the figure for `CCOC(=O)N1CCN(/C=C/N=N/c2ccccc2)CC1` is more than 100 µM; for `CCOC(=O)c1ccc(/N=N/C=C/N2CCCCC2)cc1` it is more than 100 µM; for `Clc1ccc(/N=N/C=C2\CCCN2Cc2ccccc2)cc1` it is 20 µM.

Tested on in another data set: not listed separately
Kind of data set: Cytotoxicity against mock-infected african green monkey Vero76 cells assessed as reduction in cell viability after 96 hrs by MTT assay. Format: cell-based, Vero. The settings on record: chlorocebus sabaeus.
Turning to `C(=C\N1CCSCC1)/N=N/c1ccccc1`, the cytotoxic concentration (CC50) at 96 h turned out to be 30 µM.
On the same count and under the same terms, the figure for `CN1CCC/C1=C\N=N\c1ccc(Br)c(C(F)(F)F)c1` is not below 100 µM; for `Clc1ccc(/N=N\C2=C3CCCCN3CCC2)cc1` it is 80 µM.
On the same count and under the same terms, with `O=[N+]([O-])c1cc(/N=N\C2=C3CCCCN3CCC2)ccc1Cl` the figure was 100 µM.
The same measure, in the same setting: with `CCOC(=O)N1CCN(/C=C/N=N/c2ccccc2)CC1` the figure was 30 µM.
As to `CCOC(=O)c1ccc(/N=N/C=C/N2CCCCC2)cc1`, the CC50 at 96 h was more than 100 µM.
On the same count and under the same terms, with `Clc1ccc(/N=N/C=C2\CCCN2Cc2ccccc2)cc1` the figure was 70 µM.

For another data set, the system named is Vaccinia virus. Kind of data set: Antiviral activity against VV infected in Vero76 cells assessed as reduction in virus plaque formation after 4 days by MTT assay. In kind it is functional, organism-based. Conditions: Orthopoxvirus vaccinia; Vero 76.
For `C(=C\N1CCSCC1)/N=N/c1ccccc1`, the result was inactive.
The same measure, in the same setting: the entry for `CN1CCC/C1=C\N=N\c1ccc(Br)c(C(F)(F)F)c1` is “inactive”; for `Clc1ccc(/N=N\C2=C3CCCCN3CCC2)cc1` it is “inactive”.
Same read-out and setting: with `O=[N+]([O-])c1cc(/N=N\C2=C3CCCCN3CCC2)ccc1Cl` the entry was “inactive”; with `CCOC(=O)N1CCN(/C=C/N=N/c2ccccc2)CC1`, “inactive”.
The same measure, in the same setting: with `CCOC(=O)c1ccc(/N=N/C=C/N2CCCCC2)cc1` the entry was “inactive”; with `Clc1ccc(/N=N/C=C2\CCCN2Cc2ccccc2)cc1`, “inactive”.

(Values after ChEMBL document CHEMBL1144182, “Antimicrobial and cytotoxic arylazoenamines. Part III: antiviral activity of selected classes of arylazoenamines” (Bioorg Med Chem, 2008).)
